GPR7 antag – blocks human GPR7 receptor signaling | P48145 | GPR7-expressing cells, fluorescence antagonist assay | inhibition, % at 4.4 µM | 1.1% of 290,000 active | AID 1861; in the data active = inhibition above about 16%, passing the limit was not always enough;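 note: cells stimulated with the agonist NPW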
Target sequence (P48145 whole entry, looked up): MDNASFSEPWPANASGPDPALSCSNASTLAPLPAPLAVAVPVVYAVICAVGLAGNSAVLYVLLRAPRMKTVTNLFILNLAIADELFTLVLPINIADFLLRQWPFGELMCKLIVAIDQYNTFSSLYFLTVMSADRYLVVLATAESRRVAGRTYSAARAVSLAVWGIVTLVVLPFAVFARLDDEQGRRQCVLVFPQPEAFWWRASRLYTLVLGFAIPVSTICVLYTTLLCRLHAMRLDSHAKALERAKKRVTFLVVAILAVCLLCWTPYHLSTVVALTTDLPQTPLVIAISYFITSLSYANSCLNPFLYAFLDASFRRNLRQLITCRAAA
OX1R antag-1 – OX1R (human) antagonism; inhibition, % at 6.6 µM; OX1R-expressing cells, FRET antagonist read-out; 1.8% of 330,000 active; AID 485270; in the data active = inhibition mostly above about 38%, no sharp cut-off; inactive = mostly below about 40%
CHO parental Ca – counter-screen: ATP calcium response change in parental CHO cells; inhibition, % at 5.6 µM; 0.63% of 330,000 active; parental CHO-K1, ATP-induced calcium, Fluo-8 fluorescence;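 active = inhibition above that plate's mean sample inhibition plus 3 SD, cut at about 26% in these data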
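Test system: untransfected parental CHO cell line; also added: ATP stimulus; dosing: 5.6 µM, single dose; signal: calcium-sensitive Fluo-8 fluorescence; measure: percent inhibition of ATP-evoked calcium rise, normalized to controls; benchmarks: low control ATP plus DMSO, high control DMSO only; replication: one well per compound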
TAAR1 antagonist – antagonists of human TAAR1 | inhibition, % at 3 µM | Q96RJ0 | CHO RD-HGA16 TAAR1, Fluo-8 calcium fluorescence, antagonist | 1.5% of 360,000 active;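 active = inhibition above a per-plate cutoff, the mean inhibition of test compounds on that plate plus 3 SD, cut at about 49% in these data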
Target sequence (Q96RJ0 whole entry, looked up): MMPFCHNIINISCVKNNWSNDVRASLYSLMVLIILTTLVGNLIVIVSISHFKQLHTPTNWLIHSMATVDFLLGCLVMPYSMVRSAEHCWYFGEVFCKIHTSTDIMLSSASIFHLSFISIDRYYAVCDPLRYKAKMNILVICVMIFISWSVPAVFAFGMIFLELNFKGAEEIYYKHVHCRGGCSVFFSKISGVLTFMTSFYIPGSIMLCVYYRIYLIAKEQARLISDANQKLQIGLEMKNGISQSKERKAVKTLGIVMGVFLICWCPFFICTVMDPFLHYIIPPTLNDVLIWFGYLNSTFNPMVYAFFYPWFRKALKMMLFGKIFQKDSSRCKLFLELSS
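Test system – hTAAR1-expressing CHO RD-HGA16 cells, Gα16-coupled · Reagent – β-PEA at EC80 concentration, post-compound challenge · Compound dosing – 3 µM, single point · Timing – 140 s kinetic read after compound, 140 s after agonist · Detection – Fluo-8 intracellular calcium dye fluorescence, real-time kinetic reads · Control set – DMSO and EC80 PEA controls · Repeats – n of 1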
OX1R antag-2 – blocks the human orexin 1 receptor. CHO/OX1R cells, Fluo-8 calcium fluorescence, orexin A. O43613. 0.43% of 330,000 active. inhibition, % at 5 µM;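 active = inhibition above its plate's threshold, mean inhibition of all tested compounds on the plate plus 3 SD, cut at about 37% in these data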
TAAR1 agonist – human TAAR1 agonism; Q96RJ0; CHO RD-HGA16 TAAR1, Fluo-8 calcium fluorescence; vehicle wells 0%, saturating PEA agonist 100%; activation, % at 3 µM; 0.99% of 360,000 active; AID 624467;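 active = activation above the mean activation of all test compounds in the run plus 3 SD, cut at about 38% in these data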
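Assay system: CHO-derived RD-HGA16 cells with stable Gα16 and human TAAR1; timing: 17-24 h seeding, 75 min 37 °C dye, 30 min RT; read-out: % activation from peak over basal fluorescence ratio, DMSO-to-PEA scaled; measured by: kinetic Fluo-8 calcium fluorescence; benchmarks: low control DMSO, high control PEA (EC100); doses: 3 µM single concentration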
A number is an active result; i = inactive; nt = not tested or not shown. The list is not random: actives were taken first. Their share in the collection is about 4.5%.

SMILES	GPR7 antag	OX1R antag-1	CHO parental Ca	TAAR1 antagonist	OX1R antag-2	TAAR1 agonist
COc1ccc2[nH]c(=O)c(CNc3cccc(C)c3)cc2c1	i	48	i	i	i	i
CCN1CCN(CCCNC(=O)C2CCCN(c3nc4c(C)cc(C)cc4s3)C2)CC1 (stereo not drawn)	i	i	i	i	i	i
O=c1c2ccccc2sn1-c1ccc(Cl)cc1	nt	nt	nt	i	nt	i
COc1ccc(NS(=O)(=O)c2ccc(NC(=O)c3ccc(CN4CCOCC4)cc3)cc2)cc1	24	i	i	i	i	i
CCCSc1cc(NCCOC(=O)CCC)c([N+](=O)[O-])c2nonc12	i	66	i	i	i	i
CN(C)c1ccc(S(=O)(=O)N2CCCCC2)cc1NC(=O)COc1ccccc1F	i	i	71	i	i	i
Cc1ccc(NS(=O)(=O)c2ccc(C(=O)N3CCCN(C)CC3)cc2)cc1	i	i	i	i	i	i
CC(C)Oc1ccc(F)cc1-c1cc(C(=O)N2CCc3ccccc3C2)[nH]n1	nt	nt	nt	i	nt	i
CN(CC(=O)Nc1ccc(F)c(F)c1F)C(=O)CN1C(=O)C2CCCCC2C1=O (stereo not drawn)	i	i	i	i	i	i
CCCCc1c(-c2ccccc2OC)ncn1Cc1cccc(-c2ccccc2)c1	nt	nt	nt	51	nt	i
COC(=O)Cc1nnn2c1[C@@H](C)[C@@H](c1ccccc1Br)OC[C@@H]2c1ccccc1	nt	nt	nt	i	nt	i
Cc1nnsc1C(=O)NC1CCCc2c1cnn2-c1ccc(C(C)(C)C)cc1 (stereo not drawn)	i	i	41.0	i	i	i
C[C@@H]1COc2cc(NCCCN3CCOCC3)ccc2S(=O)(=O)N1	nt	nt	nt	i	nt	i
CCC(Sc1ncnc2c1nnn2-c1ccc(F)cc1)C(=O)OC (stereo not drawn)	i	i	i	i	i	i
C/C(Nc1ccccc1C(F)(F)F)=C1/CCOC1=O	i	i	i	i	i	i
Cc1cccc(C)c1NC(=O)CN(C)C(=O)C1CCN(c2ncnc3sc(C)c(C)c23)CC1	nt	i	i	i	i	i
Cc1nnc(NC(=O)C2CCN(S(=O)(=O)c3ccc(F)c(Cl)c3)CC2)o1	nt	nt	nt	i	nt	i
CC1CCCN(C(=O)COC(=O)C2=COCCO2)C1 (stereo not drawn)	nt	i	i	i	i	i
O=C(CN1C(=O)/C(=C/c2ccccc2)SC1=S)NNC(=O)c1ccccc1O	i	i	i	i	i	i
COc1ccc(CCNC(=O)c2ccc(=O)[nH]n2)cc1OC	i	i	40	i	i	i
O=C(Nc1nc2ccccc2s1)C1CCCN1S(=O)(=O)c1ccc(Cl)cc1 (stereo not drawn)	i	54	i	i	i	i
CC(=O)O[C@H]1CC[C@]2(C)C3CC[C@]4(C)[C@@H]([C@H](C)/C=C/[C@H](C)C(C)C)CC[C@H]4[C@@]34C=C[C@]2(C1)N(C(=O)c1ccccc1)O4 (stereo partly drawn)	nt	nt	nt	i	nt	i
CCC1CCCCN1S(=O)(=O)c1ccc(NC(=O)C2CC(=O)N(C(C)(C)C)C2)cc1 (stereo not drawn)	nt	nt	nt	i	nt	i
O=C(Nc1ccc(Oc2ccccc2)cc1)c1csc([C@H]2C[C@H](O)[C@@H](CO)O2)n1	nt	nt	nt	67.9	nt	i
CC(C)CC1Nc2ncnc(N3CCN(c4ccccc4)CC3)c2N(Cc2ccccc2)C1=O (stereo not drawn)	nt	i	i	i	i	i
SMILES	GPR7 antag	OX1R antag-1	CHO parental Ca	TAAR1 antagonist	OX1R antag-2	TAAR1 agonist
Cc1ccc(S(=O)(=O)N2CCCC2C(=O)Nc2nc3ccccc3s2)cc1 (stereo not drawn)	i	74	i	nt	i	nt
O=C(/C=C/c1ccco1)Nc1ccc(Oc2ccc(Cl)cc2)cc1	i	i	i	78	i	i
Cc1sc2ncnc(N3CCN(S(=O)(=O)c4ccc(C(C)(C)C)cc4)CC3)c2c1C	nt	i	51.1	i	i	i
Cc1c(C(=O)NC2CCCCC2)oc2ccc(F)cc12	i	i	i	i	i	i
COc1ccc(OC)c(NC(=O)Cc2nn(C)c(=O)c3ccccc23)c1	i	i	i	i	i	i
O=C1c2c(O)ccc(O)c2C(=O)c2c(NCCNCCO)ccc(NCCNCCO)c21	nt	65	i	i	i	i
O=C1C(Cl)=C(N2CCN(c3ccccc3[N+](=O)[O-])CC2)C(=O)c2ccccc21	i	54.9	i	i	i	i
CC(C)(CO)NCc1cc(Br)ccc1OCc1ccccc1	i	i	i	i	i	i
Cc1ccc(C)c(NC(=O)N2CCCCCC2)c1	i	i	i	i	i	i
Nc1ccc(-c2nc3ccc(N)cc3o2)cc1	i	i	i	i	i	i
CCC(=O)N1CCN(c2ccc(NC(=O)COc3ccc(C)cc3C)cc2)CC1	i	i	i	i	i	i
CN(C)C(=O)c1ccc(NC(=O)c2cncc(Br)c2)cc1	i	i	i	i	i	i
O=c1[nH]c2cc3c(cc2cc1CN(Cc1ccc2c(c1)OCO2)Cc1nnnn1CC1CCCO1)OCO3 (stereo not drawn)	i	49.2	i	i	i	i
CCC(=O)Nc1ccc2nc3c(=O)[nH]c(=S)[nH]c3nc2c1	i	65	i	i	i	i
COC(=O)c1cc(C(=O)N2CCOCC2)cc([N+](=O)[O-])c1	i	77	i	i	i	i
CCCNC(=O)C1(C)CCN(C(=O)COc2ccc(C(C)(C)C)cc2)C1 (stereo not drawn)	nt	nt	nt	i	nt	i
CCNc1c(NS(=O)(=O)c2ccc(F)c(Cl)c2)c(=O)oc2ccccc12	i	i	i	i	i	i
CN(c1ccccc1)c1ccc(/C=C/[N+](=O)[O-])cc1	i	i	63	i	78	i
O=C(Cn1ncc(Cl)c(Cl)c1=O)N1CCN(S(=O)(=O)c2ccc3ccccc3c2)CC1	39.8	i	30.8	i	i	i
Cc1ccc(C(=O)Nc2ccncc2)cc1[N+](=O)[O-]	i	i	i	i	i	i
CC(=O)Nc1cc(-c2ccc(CO)cc2)cn2c(-c3ccc(F)cc3)cnc12	nt	nt	nt	i	nt	i
CCNC(COC(=O)c1ccc([N+](=O)[O-])cc1)C1CCCCC1 (stereo not drawn)	nt	nt	nt	i	nt	i
COc1cc(/C=C/C(=O)OCC(=O)N2c3ccccc3NC(=O)C2(C)C)cc(OC)c1OC	nt	39	i	64	i	i
OC(CNc1nc(-c2cccnc2)nc2ccccc12)c1ccccc1 (stereo not drawn)	i	i	i	49	i	i
O=C(CCCOc1ccc(Br)cc1)Nc1ccc(S(=O)(=O)N2CCOCC2)cc1	nt	i	35	i	i	i

Screening results from PubChem.
